Results on 7 compounds are retold here after ChEMBL document CHEMBL1141578, “Structure-based optimization of cephalothin-analogue boronic acids as beta-lactamase inhibitors” (Bioorg Med Chem, 2008).

Experiment [1] is described as follows: Inhibition of AmpC beta lactamase.
Experiment [2] can be described thus: Inhibition of beta lactamase TEM30.
Experiment [3] is described as follows: Inhibition of AmpC beta lactamase N289A mutant. The method, boiled down: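 Rates were taken at steady state after the lag phase. Ki came from progress curves with and without inhibitor (Waley method), averaged over five inhibitor concentrations giving ≥50% inhibition, each in triplicate.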
Experiment [4] in a line: Inhibition of beta lactamase TEM1.

As usually defined, the Ki is a dissociation constant, usually derived from enzyme kinetics or from competition with a known ligand. Regarding `O=C(Cc1cccs1)N[C@H](B(O)O)c1cccc(C(=O)O)c1`, the inhibitory constant (Ki) turned out to be 0.001 µM in experiment [1], 7.8 µM in experiment [2], 0.017 µM in experiment [3] and 0.064 µM in experiment [4].

On to `O=C(O)/C=C/c1cccc([C@H](NC(=O)Cc2cccs2)B(O)O)c1`, for which the Ki was 3.8 µM in experiment [2], 0.0028 µM in experiment [3] and 0.106 µM in experiment [4].

The compound `CC(=O)NCB(O)O` [ACETAMIDOMETHYLBORONIC ACID] displayed a Ki in experiment [1] of 18.5 µM.

For the compound `CC(=O)OCC1=C(C(=O)O)N2C(=O)[C@@H](NC(=O)Cc3cccs3)[C@H]2SC1` [CEPHALOTHIN], in experiment [1], the Ki is 0.32 µM.

As for `O=C(Cc1cccs1)N[C@H](B(O)O)c1ccccc1`, the affinity in experiment [1], expressed as Ki, was 0.035 µM.

In the case of `O=C(Cc1cccs1)NCB(O)O`, the Ki in experiment [1] was 0.32 µM.

In turn, `CB(O)O` [METHANE BORONIC ACID] came in with a Ki in experiment [1] of 1000 µM.
